Results reported in ChEMBL document CHEMBL4014308, “Amphiphilic Tobramycin-Lysine Conjugates Sensitize Multidrug Resistant Gram-Negative Bacteria to Rifampicin and Minocycline” (J Med Chem, 2017).
The source made the active and inactive calls.

Columns and labels:
Assay type in all cases: functional
[1] = system: Pseudomonas aeruginosa; assay: Antibacterial activity against Pseudomonas aeruginosa PAO1 after 18 hrs by microtiter dilution assay; settings: PAO1, 18 h
In short: (§1)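 Broth microdilution following CLSI guidelines. An overnight culture was adjusted to 0.5 McFarland in saline, then diluted 1:50 in Mueller-Hinton broth. This inoculum was added in equal volume to 2-fold serial dilutions of agent in MHB and incubated 18 h at 37 °C. MIC was the lowest concentration with no visible growth.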

[2] = system: Pseudomonas aeruginosa; assay: Antibacterial activity against multidrug/extremely drug-resistant/colistin-susceptible Pseudomonas aeruginosa isolate 100036 after 18 hrs by microtiter dilution assay; settings: isolate 100036, 18 h; in short: as §1
[3] = system: Pseudomonas aeruginosa; assay: Antibacterial activity against multidrug/extremely drug-resistant/colistin-susceptible Pseudomonas aeruginosa isolate 101885 after 18 hrs by microtiter dilution assay; settings: isolate 101885, 18 h; in short: as §1
[4] = system: Pseudomonas aeruginosa; assay: Antibacterial activity against multidrug/extremely drug-resistant/colistin-susceptible Pseudomonas aeruginosa isolate P259-96918 after 18 hrs by microtiter dilution assay; settings: isolate P259-96918, 18 h; in short: as §1
[5] = system: Pseudomonas aeruginosa; assay: Antibacterial activity against multidrug/extremely drug-resistant/colistin-susceptible Pseudomonas aeruginosa isolate P262-101856 after 18 hrs by microtiter dilution assay; settings: isolate P262-101856, 18 h; in short: as §1
[6] = system: Pseudomonas aeruginosa; assay: Antibacterial activity against multidrug/extremely drug-resistant/colistin-susceptible Pseudomonas aeruginosa isolate P264-104354 after 18 hrs by microtiter dilution assay; settings: isolate P264-104354, 18 h; in short: as §1
[7] = system: Pseudomonas aeruginosa; assay: Antibacterial activity against multidrug/extremely drug-resistant/colistin-resistant Pseudomonas aeruginosa isolate 91433 after 18 hrs by microtiter dilution assay; settings: isolate 91433, 18 h; in short: as §1
[8] = system: Pseudomonas aeruginosa; assay: Antibacterial activity against multidrug/extremely drug-resistant/colistin-resistant Pseudomonas aeruginosa isolate 101243 after 18 hrs by microtiter dilution assay; settings: isolate 101243, 18 h; in short: as §1
[9] = system: Acinetobacter baumannii; assay: Antibacterial activity against multidrug-resistant Acinetobacter baumannii AB027 after 18 hrs by microtiter dilution assay; settings: AB027, 18 h; in short: as §1
[10] = system: Acinetobacter baumannii; assay: Antibacterial activity against multidrug-resistant Acinetobacter baumannii AB030 after 18 hrs by microtiter dilution assay; settings: AB030, 18 h; in short: as §1
[11] = system: Acinetobacter baumannii; assay: Antibacterial activity against multidrug-resistant Acinetobacter baumannii AB031 after 18 hrs by microtiter dilution assay; settings: AB031, 18 h; in short: as §1
[12] = system: Acinetobacter baumannii; assay: Antibacterial activity against multidrug-resistant Acinetobacter baumannii 110193 after 18 hrs by microtiter dilution assay; settings: Acinetobacter baumannii, 110193, 18 h; in short: as §1
[13] = system: Enterobacter cloacae; assay: Antibacterial activity against multidrug-resistant Enterobacter cloacae 117029 after 18 hrs by microtiter dilution assay; settings: Enterobacter cloacae, 117029, 18 h; in short: as §1
[14] = system: Klebsiella pneumoniae; assay: Antibacterial activity against multidrug-resistant Klebsiella pneumoniae 116381 after 18 hrs by microtiter dilution assay; settings: Klebsiella pneumoniae, 116381, 18 h; in short: as §1
[15] = system: Pseudomonas aeruginosa; assay: Bactericidal activity against Pseudomonas aeruginosa PAO1 at 4 times antibacterial MIC after 2 hrs
In short: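 Time-kill with P. aeruginosa PAO1. A 0.5 McFarland suspension was diluted 1:50 in LB broth and exposed to agent in PBS (pH 7.2) at 1/2×, 1×, 2× or 4× MIC at 37 °C for 6 h. Samples at 0, 10, 30, 60, 90, 120, 240 and 360 min were serially diluted in PBS, plated on LB agar, and colonies counted after 20 h at 37 °C.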

[16] = system: Pseudomonas aeruginosa; assay: Bactericidal activity against Pseudomonas aeruginosa PAO1 at 0.125 times antibacterial MIC after 6 hrs
[17] = system: Pseudomonas aeruginosa; assay: Antibacterial activity against Pseudomonas aeruginosa PAO1 after 25 serial passages at 0.125 times MIC by microtiter dilution assay
[18] = system: Pseudomonas aeruginosa; assay: Antibacterial activity against multidrug/extremely drug-resistant/colistin-susceptible Pseudomonas aeruginosa isolate P262-101856 infected in Galleria mellonella assessed as mortality at 75 mg/kg after 24 hrs relative to control; settings: isolate P262-101856, 24 h
In short: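 Galleria mellonella larvae (about 250 mg, used within 7 days; 15 per group) were injected with 10 µL of XDR P. aeruginosa P262 at 1.0×10^3 CFU/mL. At 2 h they received a single 10 µL injection: monotherapy at 75 mg/kg, or combinations at 12.5+12.5 to 75+75 mg/kg. PBS vehicle served as control. Survival was scored over 24 h at 37 °C.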

[19] = system: Staphylococcus aureus; assay: Antibacterial activity against Staphylococcus aureus ATCC 29213 after 18 hrs by microtiter dilution assay; settings: ATCC 29213, 18 h; in short: as §1
[20] = system: Staphylococcus aureus; assay: Antibacterial activity against methicillin resistant Staphylococcus aureus ATCC 33592 after 18 hrs by microtiter dilution assay; settings: ATCC 33592, 18 h; in short: as §1
[21] = system: Staphylococcus epidermidis; assay: Antibacterial activity against methicillin-susceptible Staphylococcus epidermidis isolate CANWARD-2008 81388 after 18 hrs by microtiter dilution assay; settings: isolate CANWARD-2008 81388, 18 h; in short: as §1
[22] = system: Staphylococcus epidermidis; assay: Antibacterial activity against methicillin-resistant Staphylococcus epidermidis isolate CAN-ICU 61589 after 18 hrs by microtiter dilution assay; settings: isolate CAN-ICU 61589, 18 h; in short: as §1
[23] = system: Enterococcus faecalis; assay: Antibacterial activity against Enterococcus faecalis ATCC 29212 after 18 hrs by microtiter dilution assay; settings: ATCC 29212, 18 h
In short: (§2)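 Broth microdilution per CLSI. Overnight culture adjusted to 0.5 McFarland in saline, diluted 1:50 in Mueller-Hinton broth, and added to an equal volume of 2-fold serial compound dilutions in MHB. Incubated 18 h at 37 °C. MIC taken as the lowest concentration with no visible growth.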

[24] = system: Enterococcus faecium; assay: Antibacterial activity against Enterococcus faecium ATCC 27270 after 18 hrs by microtiter dilution assay; settings: ATCC 27270, 18 h; in short: as §2
[25] = system: Streptococcus pneumoniae; assay: Antibacterial activity against Streptococcus pneumoniae ATCC 49619 after 18 hrs by microtiter dilution assay; settings: ATCC 49619, 18 h; in short: as §2
[26] = system: Escherichia coli; assay: Antibacterial activity against Escherichia coli ATCC 25922 after 18 hrs by microtiter dilution assay; settings: ATCC 25922, 18 h; in short: as §1
[27] = system: Escherichia coli; assay: Antibacterial activity against gentamicin-resistant Escherichia coli isolate CAN-ICU 61714 after 18 hrs by microtiter dilution assay; settings: isolate CAN-ICU 61714, 18 h; in short: as §1
[28] = system: Escherichia coli; assay: Antibacterial activity against amikacin-resistant Escherichia coli isolate CAN-ICU 63074 after 18 hrs by microtiter dilution assay; settings: isolate CAN-ICU 63074, 18 h; in short: as §1
[29] = system: Escherichia coli; assay: Antibacterial activity against gentamicin/tobramycin/ciprofloxacin-resistant Escherichia coli isolate CANWARD-2011 97615 harboring AAC3-2A after 18 hrs by microtiter dilution assay; settings: isolate CANWARD-2011 97615, 18 h; in short: as §1
[30] = system: Pseudomonas aeruginosa; assay: Antibacterial activity against Pseudomonas aeruginosa ATCC 27853 after 18 hrs by microtiter dilution assay; settings: ATCC 27853, 18 h; in short: as §2
[31] = system: Pseudomonas aeruginosa; assay: Antibacterial activity against gentamicin-resistant Pseudomonas aeruginosa isolate CAN-ICU 62308 after 18 hrs by microtiter dilution assay; settings: isolate CAN-ICU 62308, 18 h; in short: as §1
[32] = system: Pseudomonas aeruginosa; assay: Antibacterial activity against gentamicin/tobramycin-resistant Pseudomonas aeruginosa isolate CANWARD-2011 96846 after 18 hrs by microtiter dilution assay; settings: isolate CANWARD-2011 96846, 18 h; in short: as §1
[33] = system: Stenotrophomonas maltophilia; assay: Antibacterial activity against Stenotrophomonas maltophilia isolate CAN-ICU 62584 after 18 hrs by microtiter dilution assay; settings: isolate CAN-ICU 62584, 18 h; in short: as §2
[34] = system: Acinetobacter baumannii; assay: Antibacterial activity against Acinetobacter baumannii isolate CAN-ICU 63169 after 18 hrs by microtiter dilution assay; settings: isolate CAN-ICU 63169, 18 h; in short: as §2
[35] = system: Klebsiella pneumoniae; assay: Antibacterial activity against Klebsiella pneumoniae ATCC 13883 after 18 hrs by microtiter dilution assay; settings: ATCC 13883, 18 h; in short: as §2
[36] = system: Pseudomonas aeruginosa; assay: Synergistic antibacterial activity against Pseudomonas aeruginosa PAO1 after 18 hrs in presence of minocycline by checkerboard assay
In short: (§3)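 Checkerboard in MHB: antibiotic diluted along one axis and adjuvant along the other (10 × 7 matrix). Inoculum was a 1:50 dilution in MHB of a 0.5 McFarland saline suspension; incubated 18 h at 37 °C. Each FIC = concentration in the no-growth well divided by the MIC alone; FIC index = sum of both FICs. ≤0.5 synergy, 0.5–4 no interaction, ≥4 antagonism.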

[37] = system: Pseudomonas aeruginosa; assay: Synergistic antibacterial activity against Pseudomonas aeruginosa PAO1 after 18 hrs in presence of rifampicin by checkerboard assay; in short: as §3
[38] = system: Pseudomonas aeruginosa; assay: Induction of outer membrane permeabilization in Pseudomonas aeruginosa PAO1 at 32 ug/ml after 30 mins by CFDASE staining based fluorescence assay
In short: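 Log-phase PAO1 washed in PBS, brought to OD600 0.5 and loaded with 100 µM CFDASE for 30 min at 37 °C, then washed. Cells were exposed to agent for 30 min at 37 °C and supernatant fluorescence read at 488/520 nm. Untreated cells were subtracted; 1% Triton X-100 served as positive control.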

[39] = system: Pseudomonas aeruginosa; assay: Induction of cytoplasmic membrane depolarization in Pseudomonas aeruginosa PAO1 up to 1200 secs by diSC3-5 staining based fluorescence assay
In short: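 Mid-log PAO1 washed in 5 mM HEPES pH 7.4 with 20 mM glucose and resuspended to OD600 0.05. Cells were loaded with 0.2 mM EDTA and 0.4 µM diSC3-5 for 2 h at 37 °C in the dark, then equilibrated with 100 mM KCl for 30 min. Agent was added and fluorescence followed at 622/670 nm; agents tested at 32 µg/mL.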

[40] = system: Pseudomonas aeruginosa; assay: Disruption of proton motive force in Pseudomonas aeruginosa PAO1 cytoplasmic membrane assessed as repression of bacterial swimming motility after 20 hrs
In short: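 Swim plates of 0.3% agar with tryptone 5 g/L and NaCl 2.5 g/L, agent mixed into the medium and plates dried 2 h. PAO1 at 1.0 McFarland in 0.85% saline was point-inoculated at the center, and plates incubated 20 h at 37 °C before swim diameter was imaged.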

CO[C@H]1/C=C/O[C@@]2(C)Oc3c(C)c(O)c4c(O)c(c(/C=N/N5CCN(C)CC5)c(O)c4c3C2=O)NC(=O)/C(C)=C\C=C\[C@H](C)[C@H](O)[C@@H](C)[C@@H](O)[C@@H](C)[C@H](OC(C)=O)[C@@H]1C [RIFAMPIN]
2 µg/mL: MIC [9] | MIC [11] | MIC [12]
8 µg/mL: MIC [8]
> 256 µg/mL: MIC [10]
100%: mortality at 75 mg/kg [18]
1020 µg/mL: MIC [5] | MIC [14]
active: Activity [15] | Activity [17]
inactive: Activity [16]
16 µg/mL: MIC [1] | MIC [2] | MIC [3] | MIC [4] | MIC [6] | MIC [7] | MIC [13]

CCCCCCCCCCCCN(Cc1c2ccccc2c(Cl)c2ccccc12)C(=O)[C@@H](N)CCCCN.O=C(O)C(F)(F)F.O=C(O)C(F)(F)F
128 µg/mL: MIC [27] | MIC [31] | MIC [34] | MIC [3] | MIC [5] | MIC [6]
64 µg/mL: MIC [20] | MIC [26] | MIC [28] | MIC [29] | MIC [4] | MIC [8]
8 µg/mL: MIC [21] | MIC [22] | MIC [24]
inactive: Activity [36] | Activity [37] | Activity [38]
32 µg/mL: MIC [19] | MIC [23] | MIC [25]
active: Activity [39] Dose-dependent effect | Activity [40] Dose-dependent effect
256 µg/mL: MIC [1] | MIC [2] | MIC [7]
> 128 µg/mL: MIC [30] | MIC [32] | MIC [33] | MIC [35]
